Active and inactive are the calls of the source. No cut-off for these calls is given here.
Tests used:
MCF7 [1] = experiment: Antiproliferative activity against human ER-negative MCF7 cells after 24 hrs by MTT assay; assay type: functional, cell-based; settings: mcf7
[2] = Antiproliferative activity against human DLD1 cells after 24 hrs by MTT assay; assay type: functional, cell-based; settings: DLD-1, 24 h
In short: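 MTT viability: cells seeded at 1×10^4 per well in DMEM with 10% FBS, left to adhere overnight, then serum-starved 4 h. Compounds were given at a range of doses, with 0.1% DMSO vehicle as control. EC50 was taken from dose-response curves spanning 100nM-50µM. Data are mean ± SEM from at least three independent experiments.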

MCF7 [3] = experiment: Cell cycle arrest in human […] cells assessed as accumulation at subG1 phase at 5 uM by propidium iodide staining by FACS analysis (reference value: 0.1%); assay type: functional
MDA-MB-231 [4] = experiment: Cell cycle arrest in human […] cells assessed as accumulation at G2 phase at 2.5 uM by propidium iodide staining by FACS analysis (reference value: 22.74%); assay type: functional
MDA-MB-231 [5] = experiment: Cell cycle arrest in human […] cells assessed as accumulation at G2 phase at 5 uM by propidium iodide staining by FACS analysis (reference value: 22.74%); assay type: functional
MCF7 [6] = experiment: Antitumor activity against human MCF7 cells xenografted in NIH-3 mouse assessed as reduction in tumor volume at 16 mg/kg, po for 29 days relative to control; assay type: functional; settings: MCF7, 696 h
In short: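 MCF-7 cells (5x10^6 in 100μl PBS) injected intraperitoneally into NIH-III nude mice; after tumor induction, groups of n=10 dosed orally daily for 29 days at 8 or 16 mg/kg/day in 1% carboxymethyl cellulose (vehicle controls). Tumor diameter by vernier calipers every third day; volume = π/6×d³ (d mean diameter).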

[7] = molecular target: Insulin receptor (Homo sapiens) (UniProt P06213); experiment: Inhibition of IR (unknown origin) at 10 uM
Chain of Insulin receptor (Homo sapiens) (P06213 28-758 limits assumed): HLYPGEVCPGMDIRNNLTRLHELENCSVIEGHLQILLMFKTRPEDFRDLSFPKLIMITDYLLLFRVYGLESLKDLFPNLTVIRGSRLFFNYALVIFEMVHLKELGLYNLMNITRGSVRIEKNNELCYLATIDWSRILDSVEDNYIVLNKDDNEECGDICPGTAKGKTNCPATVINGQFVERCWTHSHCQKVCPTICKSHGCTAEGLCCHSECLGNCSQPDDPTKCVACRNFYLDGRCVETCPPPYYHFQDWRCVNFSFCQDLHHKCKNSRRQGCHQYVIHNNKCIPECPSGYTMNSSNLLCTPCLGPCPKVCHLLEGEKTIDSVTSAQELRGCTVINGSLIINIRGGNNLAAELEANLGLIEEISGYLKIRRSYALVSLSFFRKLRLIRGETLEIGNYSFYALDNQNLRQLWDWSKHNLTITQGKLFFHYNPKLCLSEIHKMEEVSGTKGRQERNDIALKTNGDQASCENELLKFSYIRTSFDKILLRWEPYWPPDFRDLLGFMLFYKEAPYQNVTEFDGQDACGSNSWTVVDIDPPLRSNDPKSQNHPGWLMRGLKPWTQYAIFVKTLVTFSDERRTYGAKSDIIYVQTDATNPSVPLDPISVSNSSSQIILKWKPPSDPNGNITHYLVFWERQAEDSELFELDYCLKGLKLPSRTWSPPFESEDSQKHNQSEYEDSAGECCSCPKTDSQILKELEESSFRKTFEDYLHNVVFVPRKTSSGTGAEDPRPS
Chain of Insulin receptor (Homo sapiens) (P06213 763-1382 limits assumed): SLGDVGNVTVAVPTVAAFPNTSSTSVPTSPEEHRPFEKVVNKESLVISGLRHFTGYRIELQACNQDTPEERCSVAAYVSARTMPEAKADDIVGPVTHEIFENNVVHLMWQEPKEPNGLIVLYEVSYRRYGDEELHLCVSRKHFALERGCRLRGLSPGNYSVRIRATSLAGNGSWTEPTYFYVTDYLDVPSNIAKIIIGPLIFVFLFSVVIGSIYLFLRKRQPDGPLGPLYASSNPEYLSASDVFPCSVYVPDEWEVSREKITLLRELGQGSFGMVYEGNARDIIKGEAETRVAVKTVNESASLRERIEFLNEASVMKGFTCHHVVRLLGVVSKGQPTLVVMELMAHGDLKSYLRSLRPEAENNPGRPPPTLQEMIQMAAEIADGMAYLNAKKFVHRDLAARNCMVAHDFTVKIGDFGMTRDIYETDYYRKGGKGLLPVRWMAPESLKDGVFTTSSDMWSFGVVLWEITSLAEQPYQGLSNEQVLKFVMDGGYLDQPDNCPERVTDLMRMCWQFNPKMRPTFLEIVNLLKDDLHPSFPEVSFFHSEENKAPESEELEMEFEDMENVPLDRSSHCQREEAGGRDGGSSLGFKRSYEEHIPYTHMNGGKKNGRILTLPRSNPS

[8] = molecular target: Angiopoietin-1 receptor (Homo sapiens) (UniProt Q02763); experiment: Inhibition of Tie2 (unknown origin) at 10 uM
In short: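 Cell-free kinase profiling was run as a standard 33P-ATP-based in vitro kinase assay.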

MDA-MB-231 [9] = experiment: Induction of cAMP level in human MDA-MB-231 cells at 0.1 to 25 uM in presence of forskolin; assay type: functional, cell-based
In short: (§1)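 MDA-MB-231 cells serum-starved for 4 h, treated with 500μM IBMX for 30 min, then exposed to compound for a further 30 min. Cellular cAMP read by HTRF kit.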

MDA-MB-231 [10] = experiment: Induction of cAMP level in human MDA-MB-231 cells at 0.1 to 25 uM; assay type: functional, cell-based; in short: as §1
[11] = molecular target: Phosphodiesterase 6 (Homo sapiens) (UniProt Q13956+P18545+P35913+O43924+P16499+P51160); experiment: Inhibition of PDE6AB (unknown origin) activity at 1 to 10 uM; assay type: protein assay
In short: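 PDE6AB activity was measured by radiometric assay, a modification of the Thompson and Appleman two-step method. Sildenafil 1µM served as reference standard.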

[12] = molecular target: High affinity cGMP-specific 3',5'-cyclic phosphodiesterase 9A (Homo sapiens) (UniProt O76083); experiment: Inhibition of PDE9A1 (unknown origin) activity at 1 to 10 uM
Chain of High affinity cGMP-specific 3',5'-cyclic phosphodiesterase 9A (Homo sapiens) (O76083 whole entry, canonical isoform): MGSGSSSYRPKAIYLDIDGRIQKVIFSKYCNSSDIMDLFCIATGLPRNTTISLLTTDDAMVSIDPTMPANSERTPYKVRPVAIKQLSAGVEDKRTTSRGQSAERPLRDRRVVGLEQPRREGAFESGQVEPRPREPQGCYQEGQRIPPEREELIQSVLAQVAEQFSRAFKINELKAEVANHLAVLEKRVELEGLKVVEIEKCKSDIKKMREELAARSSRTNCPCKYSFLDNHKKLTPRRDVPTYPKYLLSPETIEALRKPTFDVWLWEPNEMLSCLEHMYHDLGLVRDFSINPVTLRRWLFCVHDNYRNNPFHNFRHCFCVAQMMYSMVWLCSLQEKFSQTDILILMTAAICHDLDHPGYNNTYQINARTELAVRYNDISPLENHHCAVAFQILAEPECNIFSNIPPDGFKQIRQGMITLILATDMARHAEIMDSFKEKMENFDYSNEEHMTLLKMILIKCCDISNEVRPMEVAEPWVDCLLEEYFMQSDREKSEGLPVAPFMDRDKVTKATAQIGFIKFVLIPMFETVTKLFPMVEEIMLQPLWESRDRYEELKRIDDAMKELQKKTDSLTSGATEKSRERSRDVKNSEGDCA
In short: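 Recombinant PDE isoform activity was read by fluorescence polarization. A binding reagent complexes with the nucleotide monophosphate that the phosphodiesterase generates from cAMP/cGMP, and this raises the polarization of the labelled substrate. Reference standards were PDE1A3 10µM IBMX, PDE2A3 1nM BAY 60-7550, PDE3CAT 1µM cilostazol, PDE4CAT rolipram, PDE5CAT 0.1µM sildenafil, PDE7A […], PDE8A1 10µM BRL-50481, PDE9A1 1µM SB 36216 and PDE11A1 dipyridamole.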

[13] = molecular target: cAMP and cAMP-inhibited cGMP 3',5'-cyclic phosphodiesterase 10A (Homo sapiens) (UniProt Q9Y233); experiment: Inhibition of PDE10A1 (unknown origin) activity at 1 to 10 uM
MDA-MB-231 [14] = experiment: Cytotoxicity against human MDA-MB-231 cells assessed as cell viability at 5 uM by MTT assay in presence of 100 ng/ml pertussis toxin for 16 hrs; assay type: functional, cell-based
MDA-MB-231 [15] = experiment: Cytotoxicity against human MDA-MB-231 cells assessed as cell viability at 5 uM by MTT assay in presence of 100 ng/ml cholera toxin for 16 hrs; assay type: functional, cell-based
[16] = molecular target: Epidermal growth factor receptor (Homo sapiens) (UniProt P00533); experiment: Inhibition of EGF-induced EGFR phosphorylation at Tyr845 in human MCF7 cells at 1 uM by ELISA; assay type: cell-based
Chain of Epidermal growth factor receptor (Homo sapiens) (P00533 whole entry): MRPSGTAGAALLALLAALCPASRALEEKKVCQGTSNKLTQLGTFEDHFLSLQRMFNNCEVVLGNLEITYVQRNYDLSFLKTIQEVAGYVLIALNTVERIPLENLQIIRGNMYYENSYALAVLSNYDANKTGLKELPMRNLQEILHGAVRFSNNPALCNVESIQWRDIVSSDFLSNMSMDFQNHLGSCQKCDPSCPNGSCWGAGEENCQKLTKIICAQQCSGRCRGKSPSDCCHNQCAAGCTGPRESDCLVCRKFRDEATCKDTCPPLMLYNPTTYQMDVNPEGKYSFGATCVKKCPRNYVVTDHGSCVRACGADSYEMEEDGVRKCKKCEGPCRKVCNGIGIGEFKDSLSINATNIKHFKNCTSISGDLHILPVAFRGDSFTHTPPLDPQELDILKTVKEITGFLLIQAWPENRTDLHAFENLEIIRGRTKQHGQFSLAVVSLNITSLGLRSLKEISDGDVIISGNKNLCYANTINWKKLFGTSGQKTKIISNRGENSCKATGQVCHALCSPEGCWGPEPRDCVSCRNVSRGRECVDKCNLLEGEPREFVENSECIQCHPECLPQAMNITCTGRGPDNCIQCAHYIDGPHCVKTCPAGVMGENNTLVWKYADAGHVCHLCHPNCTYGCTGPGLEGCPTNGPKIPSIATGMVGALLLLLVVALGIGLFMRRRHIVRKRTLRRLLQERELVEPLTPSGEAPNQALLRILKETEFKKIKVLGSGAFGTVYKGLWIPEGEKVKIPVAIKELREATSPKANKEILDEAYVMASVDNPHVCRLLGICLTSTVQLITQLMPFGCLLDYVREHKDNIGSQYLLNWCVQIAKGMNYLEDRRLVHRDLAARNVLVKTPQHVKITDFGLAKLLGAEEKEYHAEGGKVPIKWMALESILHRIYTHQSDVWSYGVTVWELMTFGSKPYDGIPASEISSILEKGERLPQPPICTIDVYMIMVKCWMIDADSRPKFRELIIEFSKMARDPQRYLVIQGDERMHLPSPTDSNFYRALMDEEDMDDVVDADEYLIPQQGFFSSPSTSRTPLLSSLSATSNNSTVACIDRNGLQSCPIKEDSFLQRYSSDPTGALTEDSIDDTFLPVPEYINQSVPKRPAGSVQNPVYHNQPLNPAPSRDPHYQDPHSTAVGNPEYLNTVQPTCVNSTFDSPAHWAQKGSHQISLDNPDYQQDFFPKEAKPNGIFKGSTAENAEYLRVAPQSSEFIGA

[17] = molecular target: Plasminogen activator inhibitor 1 (Homo sapiens) (UniProt P05121); experiment: Inhibition of basal level PAI-1 phosphorylation in human MDA-MB-231 cells at 1 uM by ELISA; assay type: cell-based
Chain of Plasminogen activator inhibitor 1 (Homo sapiens) (P05121 whole entry): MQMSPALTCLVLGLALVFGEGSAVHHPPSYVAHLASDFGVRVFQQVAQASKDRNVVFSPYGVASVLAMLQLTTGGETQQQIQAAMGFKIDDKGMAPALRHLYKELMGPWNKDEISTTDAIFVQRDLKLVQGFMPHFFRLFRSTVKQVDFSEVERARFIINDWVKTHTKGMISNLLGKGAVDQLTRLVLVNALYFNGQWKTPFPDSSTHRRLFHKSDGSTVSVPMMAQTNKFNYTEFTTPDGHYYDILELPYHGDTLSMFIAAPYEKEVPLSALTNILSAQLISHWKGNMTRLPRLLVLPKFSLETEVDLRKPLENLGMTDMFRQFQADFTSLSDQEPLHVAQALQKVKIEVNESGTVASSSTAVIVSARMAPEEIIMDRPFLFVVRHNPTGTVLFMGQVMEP

MDA-MB-231 [18] = experiment: Antiinvasion activity in human MDA-MB-231 cells assessed as inhibition of FBS-induced cell invaded to matrigel coated invasion chamber at 1 uM after 24 hrs by Transwell invasion assay; assay type: functional, cell-based
MDA-MB-231 [19] = experiment: Inhibition of mammosphere formation in human MDA-MB-231 cells at 5 to 20 uM after 8 days; assay type: functional, cell-based
In short: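 Single cells were plated in ultralow-attachment plates at 100,000 viable cells/ml for primary culture and 5,000 cells/ml for passages. Spheres formed over 7–10 days in serum-free MEBM containing compound, with salinomycin as comparator. Primary spheres were trypsin-dissociated for serial passage. Sphere number was counted manually and verified by two independent observers blinded to treatment.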

MDA-MB-231 [20] = experiment: Inhibition of INS expression in human MDA-MB-231 cells at 5 uM by ELISA; assay type: functional, cell-based
MDA-MB-231 [21] = experiment: Inhibition of TGFbeta expression in human MDA-MB-231 cells at 5 uM by ELISA; assay type: functional, cell-based
[22] = molecular target: Epidermal growth factor receptor (Homo sapiens) (UniProt P00533); experiment: Inhibition of EGF-induced EGFR phosphorylation at Tyr992 in human MDA-MB-231 cells at 1 uM by ELISA; assay type: cell-based
[23] = molecular target: T1, Mitogen-activated protein kinase; ERK1/ERK2 (Homo sapiens) (UniProt P27361+P28482); experiment: Inhibition of EGF-induced ERK1/2 phosphorylation in human MCF7 cells at 1 uM by ELISA; assay type: cell-based
T1 sequence (P27361 whole entry, looked up): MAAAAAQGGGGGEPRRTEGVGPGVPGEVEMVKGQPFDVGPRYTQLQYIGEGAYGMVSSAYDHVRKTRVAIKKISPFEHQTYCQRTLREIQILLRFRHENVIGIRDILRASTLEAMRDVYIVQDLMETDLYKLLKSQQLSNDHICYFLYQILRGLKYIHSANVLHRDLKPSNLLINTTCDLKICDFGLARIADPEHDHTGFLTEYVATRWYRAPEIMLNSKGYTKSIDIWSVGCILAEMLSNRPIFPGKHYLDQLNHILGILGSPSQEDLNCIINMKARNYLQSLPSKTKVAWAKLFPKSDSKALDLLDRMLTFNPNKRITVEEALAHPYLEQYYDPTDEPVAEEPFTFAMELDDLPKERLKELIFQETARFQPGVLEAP
T1 sequence (P28482 whole entry, looked up): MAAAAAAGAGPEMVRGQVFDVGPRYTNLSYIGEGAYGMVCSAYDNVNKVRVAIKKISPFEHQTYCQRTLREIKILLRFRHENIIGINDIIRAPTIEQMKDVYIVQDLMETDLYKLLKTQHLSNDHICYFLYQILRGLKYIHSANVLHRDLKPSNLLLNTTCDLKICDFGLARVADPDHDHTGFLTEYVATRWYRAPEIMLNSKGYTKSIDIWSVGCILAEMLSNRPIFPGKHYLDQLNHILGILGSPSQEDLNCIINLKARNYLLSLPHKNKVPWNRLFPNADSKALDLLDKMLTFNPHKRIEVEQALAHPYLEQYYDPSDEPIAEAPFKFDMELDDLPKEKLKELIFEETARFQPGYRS

[24] = molecular target: T1, Mitogen-activated protein kinase; ERK1/ERK2 (Homo sapiens); experiment: Inhibition of EGF-induced ERK1/2 phosphorylation in human MDA-MB-231 cells at 1 uM by ELISA; assay type: cell-based
[25] = molecular target: Signal transducer and activator of transcription 3 (Homo sapiens) (UniProt P40763); experiment: Inhibition of EGF-induced STAT3 phosphorylation in human MCF7 cells at 1 uM by ELISA; assay type: cell-based
[26] = molecular target: RAC-alpha serine/threonine-protein kinase (Homo sapiens) (UniProt P31749); experiment: Inhibition of basal level AKT phosphorylation in human MCF7 cells at 1 uM by ELISA; assay type: cell-based
Chain of RAC-alpha serine/threonine-protein kinase (Homo sapiens) (P31749 whole entry): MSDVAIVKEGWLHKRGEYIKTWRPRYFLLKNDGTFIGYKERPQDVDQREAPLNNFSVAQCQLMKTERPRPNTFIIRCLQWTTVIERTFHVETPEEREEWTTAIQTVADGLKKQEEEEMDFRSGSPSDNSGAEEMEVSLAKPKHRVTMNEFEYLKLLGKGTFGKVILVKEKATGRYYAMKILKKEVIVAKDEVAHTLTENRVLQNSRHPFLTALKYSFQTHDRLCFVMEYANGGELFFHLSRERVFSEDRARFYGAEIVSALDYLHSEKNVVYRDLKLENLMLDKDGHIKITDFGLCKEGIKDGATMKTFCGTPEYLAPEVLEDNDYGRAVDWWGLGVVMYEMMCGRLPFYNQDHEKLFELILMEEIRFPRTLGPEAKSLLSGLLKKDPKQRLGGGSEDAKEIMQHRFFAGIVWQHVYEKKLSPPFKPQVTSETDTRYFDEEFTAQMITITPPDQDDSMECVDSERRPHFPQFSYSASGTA

[27] = molecular target: Induced myeloid leukemia cell differentiation protein Mcl-1 (Homo sapiens) (UniProt Q07820); experiment: Inhibition of EGF-induced phosphorylated Mcl1 in human MDA-MB-231 cells at 1 uM by ELISA; assay type: cell-based
[28] = molecular target: Plasminogen activator inhibitor 1 (Homo sapiens) (UniProt P05121); experiment: Inhibition of EGF-induced […] PAI-1 in human MDA-MB-231 cells at 1 uM by ELISA; assay type: cell-based
In short: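 MDA-MB-231 cells treated at 1µM for 24 h with or without EGF. PAI-1 in conditioned medium measured by ELISA.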

`CCN(CC)CCO/N=C(\c1ccc(SC)cc1)c1cccc2ccccc12.O=C(O)C(=O)O` showed an EC50 (MCF7 [1]) of 7.5 µM, an EC50 [2] of 15.6 µM and an Activity (MCF7 [3]) of 0.9%. The Activity (MDA-MB-231 [4]) was 6.22%, the Activity (MDA-MB-231 [5]) was 8.5% and the inhibition in vivo at 16 mg/kg (MCF7 [6]) was 50%.

With `CCN(CC)CCO/N=C(\c1ccc(SC)cc1)c1cccc2ccccc12` the inhibition [7] was “inactive”, the inhibition [8] was “inactive” and the Activity (MDA-MB-231 [9]) was “Active”. For the same molecule, the Activity (MDA-MB-231 [10]) was “Active”, the inhibition [11] was “inactive” and the inhibition [12] was “inactive”. For the same molecule, the inhibition [13] was “inactive”, the inhibition (MDA-MB-231 [14]) was “inactive” and the inhibition (MDA-MB-231 [15]) was “Active”. The inhibition [16] was “Active”, the inhibition [17] was “Active” and the Activity (MDA-MB-231 [18]) was “Active”. The inhibition (MDA-MB-231 [19]) was “Active”, the inhibition (MDA-MB-231 [20]) was “inactive” and the inhibition (MDA-MB-231 [21]) was “inactive”. For the same molecule, the inhibition [22] was “Active”, the inhibition [23] was “Active” and the inhibition [24] was “Active”. The inhibition [25] was “Active”, the inhibition [26] was “inactive” and the inhibition [27] was “Active”. The inhibition [28] was “Active”.
